Assay [1] is described as follows: Concentration required for 50% inhibition of growth by the compound in normal peripheral blood lymphocytes. It counts as functional, cell-based, Homo sapiens. The gist of the method: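 Human lymphocytes isolated from whole blood on Ficoll Paque, stimulated with PHA (1 μL/mL) for 72 h and plated at 1 × 10^5/mL. Compounds added over 100 to 0.1 μg/mL. Survival measured after 24 h by MTT colorimetric assay, with formazan dissolved in acidic 2-propanol and absorbance read at 540 nm.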

For assay [2], the system named is MRC5CV1. As to the kind of experiment: Concentration required for 50% inhibition of growth by the compound in SV-40 transformed fibroblasts (MRC5CV1). It counts as functional, cell-based. The following applies: Homo sapiens. The procedure, abridged:
(§1)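 Cells kept in RPMI 1640 with 10% fetal calf serum at 37 °C, 5% CO2, then plated at 1 × 10^4 per 100 μL and left overnight. Exposure to varying concentrations for 1 h, followed by 48 h incubation. MTT (5 mg/mL stock) added for 4 h at 37 °C and formazan dissolved in 0.08 M HCl/2-propanol. Absorbance read at 540 nm against 690 nm reference. Three experiments, eight assays per point.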

For assay [3], the system named is T-24. The assay can be described thus: Concentration required for 50% inhibition of growth by the compound in transitional bladder carcinoma T24 cells. It is filed as functional, cell-based, Homo sapiens. The procedure, abridged: as §1
Where [4] appears, read: Homo sapiens, T-24, read-out: IC50.

In brackets after ≈: the same amount, converted by molar mass.

Broadly, the IC50 is the concentration that gives 50% inhibition. As to `CC(C)[C@@H]1NC(=O)[C@H]2N=C(O[C@@H]2C)[C@@H]2CCCN2C(=O)[C@H](Cc2ccccc2)NC(=O)[C@@H]2CSC(=N2)[C@H](Cc2ccccc2)NC(=O)[C@@H]2CSC1=N2`, the half-inhibitory concentration (IC50) in assay [1] is 0.08 µg/mL (≈ 0.108 µM); in assay [2] it was 0.04 µg/mL (≈ 0.0538 µM); in assay [3] (setting [4]) it was 0.06 µg/mL (≈ 0.0806 µM).
The like results for `CC(C)C1NC(=O)C2N=C(OC2C)C2CCCN2C(=O)C(Cc2ccccc2)NC(=O)c2csc(n2)C(Cc2ccccc2)NC(=O)c2csc1n2` (stereo not given) were, in that order, 20 µg/mL (≈ 27 µM), 15 µg/mL (≈ 20.3 µM) and 10 µg/mL (≈ 13.5 µM).
Take `CC(C)C1NC(=O)C2N=C(OC2C)C2CCCN2C(=O)C(Cc2ccccc2)NC(=O)c2csc(n2)C(Cc2ccccc2)NC(=O)C2CSC1=N2` (stereo in doubt; form 1): the IC50 in assay [1] was 8 µg/mL (≈ 10.8 µM); in assay [2], 1 µg/mL (≈ 1.35 µM); in assay [3] (t-24), 6 µg/mL (≈ 8.09 µM).
Molecule `CC(C)C1NC(=O)C2N=C(OC2C)C2CCCN2C(=O)C(Cc2ccccc2)NC(=O)c2csc(n2)C(Cc2ccccc2)NC(=O)C2CSC1=N2` (stereo in doubt; form 2) returned a 50% inhibitory concentration (IC50) in assay [3] (t-24) of 0.8 µg/mL (≈ 1.08 µM).

Values taken from ChEMBL document CHEMBL1124791, “Structure-activity relationships of the lissoclinamides: cytotoxic cyclic peptides from the ascidian Lissoclinum patella” (J Med Chem, 1990).
